Calls of active or inactive are those of the source. No cut-off for these calls is given here.
Key:
[1] = Toxicity in C57BL/6 mouse assessed as induction of liver damage at <=25 mg dosed as oral gavage as single bolus and measured after 24 hrs relative to control; assay type: organism-based; conditions: in vivo
How it was run: (§1)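 Male C57BL/6 mice, 6–7 weeks old, three per group. Single oral gavage bolus of 5, 10, 25, 50 or 100 mg in olive oil vehicle. Observed at 24 h for mortality, gross appearance and behavior, then post-mortem examination of liver and main organs.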

[2] = molecular target: T1, Nuclear receptor subfamily 1 group I member 2 (Homo sapiens, UniProt O75469); test: Agonist activity at PXR in human HT29-MTX cells assessed as increase in PXR protein expression at 1 to 25 uM incubated for 24 hrs by immunoblot analysis; assay type: cell-based
T1 sequence (O75469 whole entry): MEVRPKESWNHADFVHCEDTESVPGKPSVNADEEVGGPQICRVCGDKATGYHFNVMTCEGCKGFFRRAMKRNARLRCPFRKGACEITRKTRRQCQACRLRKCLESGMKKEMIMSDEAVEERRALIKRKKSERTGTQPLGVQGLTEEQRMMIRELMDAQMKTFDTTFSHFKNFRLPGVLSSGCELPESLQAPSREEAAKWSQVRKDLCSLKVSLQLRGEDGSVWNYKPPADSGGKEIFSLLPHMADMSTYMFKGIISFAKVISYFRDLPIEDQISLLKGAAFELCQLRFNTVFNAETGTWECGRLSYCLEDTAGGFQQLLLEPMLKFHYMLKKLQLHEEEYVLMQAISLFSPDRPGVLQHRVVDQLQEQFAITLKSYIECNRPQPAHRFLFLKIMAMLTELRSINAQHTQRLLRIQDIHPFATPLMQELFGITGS

[3] = molecular target: T1, Nuclear receptor subfamily 1 group I member 2; test: Agonist activity at PXR in human HepaRG cells assessed as reversion of PXR antagonist sulforaphane-induced suppression of CYP3A4 expression at 10 uM incubated for 24 hrs by immunoblot analysis; assay type: cell-based
Mus musculus [4] = test: Induction of PXR protein expression in C57BL/6 mouse intestine assessed as induction of localization of PXR protein at villous epithelium at 5 to 25 mg dosed as oral gavage as single bolus and measured after 24 hrs by IHC analysis relative to control; assay type: functional, organism-based
How it was run: (§2)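 Male C57BL/6 mice, 6–7 weeks old, three per group. Single oral gavage bolus (5–25 mg) in olive oil; vehicle controls; killed at 24 h. Liver and gut formalin-fixed, paraffin-embedded; 4 μm sections stained with H&E. PXR IHC with polyclonal antibody at 1:200 on an automated stainer with polymer detection.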

[5] = molecular target: T2, Oxysterols receptor LXR-beta (Homo sapiens) (UniProt P55055); test: Agonist activity at LXR-beta (unknown origin) at 10 uM by coactivator recruitment based Alpha-screen assay
T2 sequence (whole entry): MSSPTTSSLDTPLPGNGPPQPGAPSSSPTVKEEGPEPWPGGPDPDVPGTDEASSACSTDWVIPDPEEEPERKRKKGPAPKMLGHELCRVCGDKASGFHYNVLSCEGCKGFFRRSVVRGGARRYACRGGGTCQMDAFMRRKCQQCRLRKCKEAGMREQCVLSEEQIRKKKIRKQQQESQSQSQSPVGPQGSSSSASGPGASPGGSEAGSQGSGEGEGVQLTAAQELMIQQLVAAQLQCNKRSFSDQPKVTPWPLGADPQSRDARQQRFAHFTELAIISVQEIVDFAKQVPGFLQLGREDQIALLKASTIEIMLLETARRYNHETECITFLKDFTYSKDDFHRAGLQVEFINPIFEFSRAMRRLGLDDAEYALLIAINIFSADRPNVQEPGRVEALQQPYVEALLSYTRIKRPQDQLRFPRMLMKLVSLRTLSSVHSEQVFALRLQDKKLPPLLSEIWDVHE

[6] = molecular target: T1, Nuclear receptor subfamily 1 group I member 2; test: Agonist activity at PXR in human HepG2 cells assessed as increase in CYP3A4 mRNA expression at 1 to 25 uM incubated for 24 hrs; conditions: hepg2, 24 h
HepG2 = test: Effect on alpha-tocopherol level in human HepG2 cells at 25 uM; assay type: functional, cell-based
[7] = Toxicity in C57BL/6 mouse assessed as induction of organ damage at <=25 mg dosed as oral gavage as single bolus and measured after 24 hrs relative to control; assay type: organism-based; conditions: in vivo; how it was run: as §1
Mus musculus [8] = test: Induction of PXR protein expression in C57BL/6 mouse intestine assessed as induction of localization of PXR protein at brush border of enterocytes at 10 mg dosed as oral gavage as single bolus and measured after 24 hrs by IHC analysis relative to control; assay type: functional, organism-based; how it was run: as §2
Mus musculus [9] = test: Induction of PXR mRNA expression in C57BL/6 mouse liver at 5 to 25 mg dosed as oral gavage as single bolus and measured after 24 hrs relative to control; assay type: functional, organism-based
How it was run: (§3)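 Male C57BL/6 mice, 6–7 weeks old, three per group. Single oral gavage bolus of 5, 10 or 25 mg in olive oil vehicle; vehicle-only controls. Killed at 24 h. Tissue PXR mRNA measured; PXR, CYP3A11 and MDR1 protein measured by immunoblot.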

[10] = molecular target: T1, Nuclear receptor subfamily 1 group I member 2; test: Agonist activity at His-tagged PXR-LBD/SRC-1p (unknown origin) expressed in Escherichia coli BL21(DE3) at 10 uM by coactivator recruitment based Alpha-screen assay
[11] = molecular target: T1, Nuclear receptor subfamily 1 group I member 2; test: Agonist activity at PXR in human HepG2 cells assessed as increase in MDR1 mRNA expression at 1 to 50 uM incubated for 24 hrs; assay type: cell-based; conditions: hepg2, 24 h
How it was run: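 HepG2 cells exposed to 1–50 μM. MDR1 mRNA measured after RNA extraction and cDNA synthesis.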

[12] = molecular target: T3, PXR (Nuclear receptor subfamily 1 group I member 2) (Homo sapiens, UniProt O75469); test: Agonist activity at His-tagged PXR-LBD/SRC-1p (unknown origin) expressed in Escherichia coli BL21(DE3) by coactivator recruitment based Alpha-screen assay relative to T0901317; conditions: read-out: Efficacy
T3 sequence (O75469 whole entry): T1 sequence (O75469 whole entry)

[13] = molecular target: T1, Nuclear receptor subfamily 1 group I member 2; test: Agonist activity at PXR in human HepG2 cells transfected with PXR siRNA assessed as induction of CYP3A4 expression at 10 to 50 uM incubated for 24 hrs; assay type: cell-based; conditions: hepg2, 24 h
How it was run: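 HepG2 cells reverse-transfected with PXR siRNA using lipofectamine RNAiMAX; after 24 h silencing, treated with compound for a further 24 h. PXR and CYP3A4 transcription responses measured.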

Mus musculus [14] = test: Induction of PXR-dependent CYP3A11 protein expression in C57BL/6 mouse intestine at 5 to 25 mg dosed as oral gavage as single bolus and measured after 24 hrs relative to control; assay type: functional, organism-based; how it was run: as §3
[15] = Toxicity in C57BL/6 mouse assessed as mortality at 100 mg dosed as oral gavage as single bolus and measured after 24 hrs relative to control; assay type: organism-based; conditions: in vivo, read-out: Activity
How it was run: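 Male C57BL/6 wild-type mice aged 6–7 weeks, 3 per group. Single bolus by oral gavage in an olive-oil vehicle, with vehicle-only controls and dose groups of 5, 10, 25, 50 and 100 mg. Animals were checked 24 h after dosing by gross appearance and behaviour, then killed, and liver and main organs were examined post-mortem.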

[16] = molecular target: T1, Nuclear receptor subfamily 1 group I member 2; test: Agonist activity at PXR in human HepaRG cells assessed as increase in CYP3A4 protein expression at 1 to 25 uM incubated for 24 hrs by immunoblot analysis; assay type: cell-based

With C/C(=C\CC/C(C)=C/CC[C@]1(C)CCc2cc(O)cc(C)c2O1)CC/C=C(\C)C(=O)O the Activity [1] was “Non-Toxic”, the Activity [2] was “Active” and the Activity [3] was “Active”. The Activity (Mus musculus [4]) was “Active”, the Activity [5] was “inactive” and the Activity [6] was “Dose-dependent effect”. The Activity (HepG2) was “inactive”, the Activity [7] was “Non-Toxic” and the Activity (Mus musculus [8]) was “Active”. The Activity (Mus musculus [9]) was “Dose-dependent effect”, the Activity [10] was “Active” and the Activity [11] was “Dose-dependent effect”. For the same compound, the Emax [12] was 103%, the Activity [13] was “Not Active” and the Activity (Mus musculus [14]) was “Active”. The mortality at 24 h [15] was 100% and the Activity [16] was “Active”.

Source: ChEMBL document CHEMBL4402582, “Garcinoic Acid Is a Natural and Selective Agonist of Pregnane X Receptor” (J Med Chem, 2020)
